Bioassay records from PubChem BioAssay.
Runt-SMMHC FRET: inhibitors of RUNX1 Runt–CBFb-SMMHC binding, primary screen, biochemical, FRET, Cerulean-Runt, Venus-CBFb-SMMHC, uHTS. Runt-related transcription factor 1 (Homo sapiens) + Core-binding factor subunit beta …. Cerulean-Runt/Venus-CBFb-SMMHC FRET ratio 530/480, 1 h. inhibition, % at 20 µM. 220,000 compounds, 0.74% hits. AID 1434, 2008;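 active = mean inhibition across duplicate retests at 20 µM reaching about 50%, limit read from the data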;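 note: inhibitors lower the FRET ratio by blocking Runt binding to CBFb-SMMHC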
Target sequence (Q01196 whole entry, looked up): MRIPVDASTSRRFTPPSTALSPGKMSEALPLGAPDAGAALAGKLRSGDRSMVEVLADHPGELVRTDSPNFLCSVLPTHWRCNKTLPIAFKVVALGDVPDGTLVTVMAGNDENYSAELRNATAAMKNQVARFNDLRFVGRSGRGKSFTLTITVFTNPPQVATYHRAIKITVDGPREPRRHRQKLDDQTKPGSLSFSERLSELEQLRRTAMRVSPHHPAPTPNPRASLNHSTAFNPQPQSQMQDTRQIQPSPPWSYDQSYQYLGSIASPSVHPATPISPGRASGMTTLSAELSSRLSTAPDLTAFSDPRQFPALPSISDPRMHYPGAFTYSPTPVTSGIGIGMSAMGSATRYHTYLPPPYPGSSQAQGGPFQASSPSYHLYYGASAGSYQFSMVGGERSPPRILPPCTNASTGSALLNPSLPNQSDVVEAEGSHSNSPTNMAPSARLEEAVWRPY
Target sequence (Q13951 whole entry, looked up): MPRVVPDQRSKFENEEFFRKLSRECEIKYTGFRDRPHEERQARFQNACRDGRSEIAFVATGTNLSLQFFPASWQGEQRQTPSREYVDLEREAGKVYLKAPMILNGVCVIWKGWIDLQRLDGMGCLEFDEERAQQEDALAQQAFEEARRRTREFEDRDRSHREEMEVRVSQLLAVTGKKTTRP
p-CIP stab down: p/CIP-EGFP fusion destabilizers, primary screen, fluorescence, F442A cells. Q05BA5. 16 h. decrease of EGFP signal, % at 10 µM. 290,000 compounds, 0.01% hits. AID 1984, 2009;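 active = EGFP signal decrease of at least 30% at 10 µM or well 3 SD below plate mean, unless failing retest; inactive = the rest, including hits failing retest or dose response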
Pemphigus Ab inh: inhibitors of pemphigus antibody binding to DSG3, primary screen, biochemical, bead-based, flow cytometry, scFv-GFP; binding (percent of control), % at 10 µM; AID 588358, 2011; Desmoglein-3 (Homo sapiens), P32926; DSG3-coupled beads, scFv-anti-DSG3-GFP binding; hits give low values; 310,000 compounds, 0.48% hits;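 active = binding more than 3 SD below its plate's average and above zero; inconclusive = below that plate limit but binding exactly zero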;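 note: hits lower antibody fragment binding to DSG3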
Hck-Nef inh: inhibitors of Nef-activated human Hck kinase, primary screen, biochemical, Z-Lyte FRET, 384-well, Hck-YEEI; inhibition, % at 20 µM; 220,000 compounds, 0.68% hits; AID 463187, 2010; Tyrosine-protein kinase HCK (Homo sapiens), P08631; Recombinant Hck-YEEI plus Nef, Z-Lyte FRET kinase assay;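 active = Hck-Nef kinase inhibition above about 50%, limit read from the data; inactive = inhibition below that limit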
RanGTP-Impb inh: inhibitors of RanGTP-importin-beta interaction, primary screen, biochemical, FRET, CFP-Ran, YFP-importin-beta, homogeneous; Ran GTPase (GTP-bound) - importin-beta complex; cell-free CFP-Ran/YFP-importin-beta FRET ratio; inhibition, % (concentration not given with the values); 300,000 compounds, 1.1% hits;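 active = more than half of the replicate wells show a fall in the fluorescence ratio signal beyond about 16%, limit read from the data, passing the limit was not always enough; inconclusive = exactly half of the replicate wells pass the set limit; inactive = fewer than half of replicates pass the limit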
Runt-CBFb FRET: inhibitors of RUNX1 Runt–CBFb binding, primary screen, biochemical, FRET, Cerulean-Runt, Venus-CBFb, uHTS; inhibition, % at 20 µM; Runt-related transcription factor 1 (Homo sapiens) + Core-binding factor subunit beta …; 220,000 compounds, 0.46% hits; AID 1496, 2009; Cerulean-Runt/Venus-CBFb FRET ratio 530/480, 1 h;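 active = inhibition over about 50% at 20 µM in the single-dose screen, limit read from the data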
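test system = Cerulean-tagged RUNX1 Runt domain (FRET donor) fusion protein | reagent = Venus-CBFb binding partner, 100 nM | incubation = protein complex preformed 1 h, compound exposure 1 h, room temperature, dark | detection = FRET fluorescence | read-out basis = loss of energy transfer signal | controls = 5 µM unlabeled CBFb as full-inhibition high control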
Of the large screens only hits and unclear results are named; the others gave an inactive call. A selection: hits, their analogues and other compounds. The true share with any hit is near 2.1%.

CSc1ccc(S(=O)(=O)N2CCC(C(=O)Nc3ccc(C(N)=O)cc3)CC2)cc1	none (no result: Runt-SMMHC FRET, Pemphigus Ab inh, Hck-Nef inh, Runt-CBFb FRET)
CC(=O)N(CN1C(=O)c2ccccc2C1=O)c1ccccc1	none (no result: Pemphigus Ab inh)
COc1ccc(Cn2c(N)c(C#N)c3nc4ccccc4nc32)cc1	Runt-SMMHC FRET 94, RanGTP-Impb inh 33, Runt-CBFb FRET 80
Cc1ncc(CO)c(/C=N/NC(=O)c2ccccc2Br)c1O	Runt-SMMHC FRET 63.8
N#Cc1c(N)n(CCc2ccc(F)cc2)c2nc3ccccc3nc12	Runt-SMMHC FRET 77, RanGTP-Impb inh 44, Runt-CBFb FRET 93
NC(=O)c1c(NC(=O)c2ccc(S(=O)(=O)N3CCOCC3)cc2)sc2c1CCCCC2	none
Cc1cccn2c(=O)c3cc(C(=O)NC4CCCCC4)c(=N)n(Cc4ccccc4)c3nc12	RanGTP-Impb inh 186 (no result: Runt-SMMHC FRET, Hck-Nef inh, Runt-CBFb FRET)
CCCN(CCC)CC(O)Cn1cc(/C=C/C(=O)c2cccs2)c2ccccc21 (configuration not stated)	none
S=c1nc(-c2ccccc2)[nH]c2ccc(Br)cc12	none
CCSc1sccc1C1C(C#N)=C(N)N(c2cccnc2)C2=C1C(=O)CCC2 (configuration not stated)	Runt-SMMHC FRET 66.2, RanGTP-Impb inh inconclusive
N#Cc1c(N)n(CCOC(=O)c2cccc([N+](=O)[O-])c2)c2nc3ccccc3nc12	none (no result: Pemphigus Ab inh)
CC1CCN(S(=O)(=O)c2ccc3c(c2)C(=NO)c2cc(S(=O)(=O)N4CCC(C)CC4)ccc2-3)CC1	none (no result: p-CIP stab down, RanGTP-Impb inh, Runt-CBFb FRET)
COCc1c(C(=O)OCC(=O)NCCc2ccc(S(N)(=O)=O)cc2)oc2ccccc12	none (no result: Runt-SMMHC FRET, p-CIP stab down, Hck-Nef inh, RanGTP-Impb inh, Runt-CBFb FRET)
O=C(CSCc1cc(=O)n2nc(C3CC3)sc2n1)Nc1ccc(F)cc1	none (no result: Runt-SMMHC FRET, Hck-Nef inh, Runt-CBFb FRET)
Cc1ccc2nc(NCC(N)=O)nc(-c3ccccc3)c2c1	RanGTP-Impb inh 19.9 (no result: Pemphigus Ab inh)
CC(C)C[C@H](NC(=O)N1CCn2c1nc1ccccc12)C(=O)NCC1CCCO1 (some centres not stated)	RanGTP-Impb inh 21 (no result: Runt-SMMHC FRET, Hck-Nef inh, Runt-CBFb FRET)
Cc1ccccc1NC(=S)C1=C(O)c2sccc2N(C)S1(=O)=O	Runt-SMMHC FRET 50.4, RanGTP-Impb inh 89.2
CCC(C(=O)NCCCN1CCOCC1)n1c2ccccc2c2nc(=O)cc(C)n21 (configuration not stated)	none (no result: Runt-SMMHC FRET, Hck-Nef inh, Runt-CBFb FRET)
CCOC(=O)/C(C#N)=C\c1ccc(N2CCN(C/C=C/c3ccccc3)CC2)cc1	RanGTP-Impb inh 90.7
CC(C)N1CCN(C(=O)c2ccc([N+](=O)[O-])cc2)CC1	none (no result: Runt-SMMHC FRET, p-CIP stab down, Hck-Nef inh, Runt-CBFb FRET)
COc1ccc(CCn2c(=N)c(C(=O)NC3CCCC3)cc3c(=O)n4cccc(C)c4nc32)cc1	RanGTP-Impb inh inconclusive (no result: Runt-SMMHC FRET, Hck-Nef inh, Runt-CBFb FRET)
COc1ccc(C(=O)CSc2nc(=O)n3ccc(C)cc3n2)cc1	Pemphigus Ab inh 56.6 (no result: Runt-SMMHC FRET, p-CIP stab down, Hck-Nef inh, RanGTP-Impb inh, Runt-CBFb FRET)
CCCS(=O)(=O)c1c(S(=O)(=O)CCC)c2cc(-c3ccncc3)ccn2c1C(=O)OC	Runt-SMMHC FRET 109.2
COC(=O)c1nccnc1N	none (no result: Runt-SMMHC FRET, p-CIP stab down, Hck-Nef inh, RanGTP-Impb inh, Runt-CBFb FRET)
Cn1nc(C(=O)Nc2ccc(S(=O)(=O)N3CCOCC3)cc2)c2ccccc2c1=O	Pemphigus Ab inh 83.9
NC(=O)C1(Nc2ccc(-c3ccc(Br)cc3)cc2)CCCC1	none (no result: Runt-SMMHC FRET, p-CIP stab down, Hck-Nef inh, RanGTP-Impb inh, Runt-CBFb FRET)
Cc1ccc2nc(NCCCO)nc(-c3ccccc3)c2c1	RanGTP-Impb inh 30
Fc1cccc(NCCc2c[nH]c3ccccc23)n1	none (no result: Runt-SMMHC FRET, Hck-Nef inh, Runt-CBFb FRET)
O=C(NCCc1c[nH]c2ccccc12)C(=O)Nc1ccccc1	Pemphigus Ab inh 64
CC(C)N1CCc2c(sc(NC(=O)Cc3ccccc3)c2C(N)=O)C1	RanGTP-Impb inh 140 (no result: Runt-SMMHC FRET, Hck-Nef inh, Runt-CBFb FRET)
CC(C)C1Cc2ccccc2-c2[nH]c(=S)[nH]c(=O)c21 (configuration not stated)	none (no result: Runt-SMMHC FRET, p-CIP stab down, Hck-Nef inh, Runt-CBFb FRET)
CC(CNC(=O)CCC(=O)N1CCOc2ccccc21)c1ccccc1 (configuration not stated)	none (no result: Runt-SMMHC FRET, Hck-Nef inh, Runt-CBFb FRET)
Cc1ccc(C(=O)NC(=O)CSc2nncn2C)cc1	none (no result: Runt-SMMHC FRET, Hck-Nef inh, Runt-CBFb FRET)
